Key:
MOLT-4 cells = assay: MOLT-4 cell viability; assay type: cell-based; conditions: for IC50: Homo sapiens, MOLT-4, 48 h, read-out: IC50 (MOLT-4 cells)
How it was run: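 MOLT-4 (T-ALL) cells, STR-profiled and mycoplasma-negative, were kept at 37 °C in 5% CO2. Between […] and 1 × 10^5 suspension cells were seeded per well and exposed to test compound for 48 h or 72 h. Viability was read with tetrazolium MTS reagent, and IC50 values were calculated from the viability data.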

Bcl-xL [1] = target: T1, Bcl-xL (Homo sapiens, UniProt Q07817); assay: Bcl-xL degradation in MOLT-4 cells; assay type: cell-based
T1 sequence (Q07817 whole entry): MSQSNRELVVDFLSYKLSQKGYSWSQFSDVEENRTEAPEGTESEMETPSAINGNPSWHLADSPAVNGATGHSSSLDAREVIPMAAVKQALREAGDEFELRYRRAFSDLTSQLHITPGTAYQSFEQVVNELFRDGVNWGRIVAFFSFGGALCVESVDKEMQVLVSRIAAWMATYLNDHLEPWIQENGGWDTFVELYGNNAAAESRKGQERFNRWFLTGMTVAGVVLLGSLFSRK
How it was run: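 MOLT-4 cells (RPMI 1640, 10% FBS, 1% penicillin–streptomycin, 37 °C, 5% CO2) were treated for 16 h across a concentration series, or at 100 nM over a time course. Where stated, cells had 1 μM MG-132 pretreatment for 2 h. Lysates were run on 4–20% Tris-glycine gels and blotted to PVDF, with ECL detection. Band densities were normalised to β-actin, three independent experiments, mean ± SD.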

platelets = assay: In vivo platelet toxicity assay; conditions: single dose 1.5 mg kg−1, i.p., mice
MOLT-4 xenograft = assay: MOLT-4 T-ALL xenograft mouse model; assay type: in vivo; conditions: 1.5 mg kg−1, Q4D, i.p., MOLT-4 xenograft mice
How it was run: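 MOLT-4 cells (5 × 10^6) in RPMI:Matrigel 1:1 were implanted s.c. in the right flank of 5-week-old CB-17 SCID mice. At mean tumour ~150 mm3, mice were randomised (n = 6 per group) to vehicle or 1.5 mg kg−1 i.p. every 4 days. The vehicle was 50% Phosal 50 PG, 45% Miglyol 810 N and 5% polysorbate 80. Calipers were used twice weekly, volume = (L × W2) × 0.5.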

Bcl-xL [2] = target: T1, Bcl-xL; assay: Bcl-xL levels in human platelets; assay type: cell-based; conditions: 48 h
human platelets = assay: Human platelet viability assay; assay type: cell-based
SCLC cell lines = assay: Viability of a panel of SCLC cell lines; assay type: cell-based; conditions: 72 h
How it was run: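 SCLC lines came from the NCI-Navy Medical Oncology supply, with H146 from ATCC. Stocks were STR-profiled and mycoplasma-negative, kept at 37 °C and 5% CO2.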

[3] = system: PARP and caspase-3 cleavage; assay: Western blot of cleaved PARP and cleaved caspase-3 in MOLT-4 cells; assay type: cell-based; conditions: 16 h
How it was run: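 MOLT-4 cells were treated for 16 h across a concentration series. Lysates were immunoblotted (4–20% Tris-glycine gels, PVDF, 5% milk/TBST block, primary antibody overnight at 4 °C, HRP secondary, ECL) for cleaved PARP and cleaved caspase-3. Full-length PARP was detected by stripping and reprobing the membrane. Bands were normalised to β-actin.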

NCI-H146 cells = conditions: read-out: IC50 (NCI-H146 cells); NCI-H146 SCLC cells; earlier work; cited from earlier work

| SMILES | IC50 (MOLT-4 cells) [nM] | other results |
| --- | --- | --- |
| CCN(CCOCCOCCOCCNc1cccc2c1C(=O)N(C1CCC(=O)NC1=O)C2=O)CC[C@H](CSc1ccccc1)Nc1ccc(S(=O)(=O)NC(=O)c2ccc(N3CCN(CC4=C(c5ccc(Cl)cc5)CCC(C)(C)C4)CC3)cc2)cc1S(=O)(=O)C(F)(F)F (stereo partly shown) [1b] | 52.8 | – |
| CC1(C)CCC(c2ccc(Cl)cc2)=C(CN2CCN(c3ccc(C(=O)NS(=O)(=O)c4ccc(N[C@H](CCN5CCOCC5)CSc5ccccc5)c(S(=O)(=O)C(F)(F)F)c4)cc3)CC2)C1 [ABT-263, navitoclax, reference compound] | 202 | – |
| CN(CCOCCOCCN1CCN(c2cccc3c2C(=O)N(C2CCC(=O)NC2=O)C3=O)CC1)CC[C@H](CSc1ccccc1)Nc1ccc(S(=O)(=O)NC(=O)c2ccc(N3CCN(CC4=C(c5ccc(Cl)cc5)CCC(C)(C)C4)CC3)cc2)cc1S(=O)(=O)C(F)(F)F (stereo partly shown) [2d] | 10.6 | fold weaker cellular activity than 2b (MOLT-4 cells; vs 2b, MOLT-4 cells): 2 fold |
| CN(CCOCCOCCOCC#Cc1ccc2c(c1)CN(C1CCC(=O)NC1=O)C2=O)CC[C@H](CSc1ccccc1)Nc1ccc(S(=O)(=O)NC(=O)c2ccc(N3CCN(CC4=C(c5ccc(Cl)cc5)CCC(C)(C)C4)CC3)cc2)cc1S(=O)(=O)C(F)(F)F (stereo partly shown) [5a] | 2.1 | – |
| CN(CCOCCOCCN1CCC(C#Cc2cccc3c2C(=O)N(C2CCC(=O)NC2=O)C3=O)CC1)CC[C@H](CSc1ccccc1)Nc1ccc(S(=O)(=O)NC(=O)c2ccc(N3CCN(CC4=C(c5ccc(Cl)cc5)CCC(C)(C)C4)CC3)cc2)cc1S(=O)(=O)C(F)(F)F (stereo partly shown) [2e] | 36.1 | fold reduced activity compared to 2d (MOLT-4 cells; vs 2d, MOLT-4 cells): ~4 fold |
| CN(CCOCCOCCOCCCc1cccc2c1C(=O)N(C1CCC(=O)NC1=O)C2=O)CC[C@H](CSc1ccccc1)Nc1ccc(S(=O)(=O)NC(=O)c2ccc(N3CCN(CC4=C(c5ccc(Cl)cc5)CCC(C)(C)C4)CC3)cc2)cc1S(=O)(=O)C(F)(F)F (stereo partly shown) [2c] | 6.2 | – |
| CN(CCOCCOCCOCC#Cc1cccc2c1C(=O)N(C1CCC(=O)NC1=O)C2=O)CC[C@H](CSc1ccccc1)Nc1ccc(S(=O)(=O)NC(=O)c2ccc(N3CCN(CC4=C(c5ccc(Cl)cc5)CCC(C)(C)C4)CC3)cc2)cc1S(=O)(=O)C(F)(F)F (stereo partly shown) [2b] | 5.2 | fold increase in potency against MOLT-4 cells compared to 2a (MOLT-4 cells; vs 2a): 2 fold |
| CC1(C)CCC(c2ccc(Cl)cc2)=C(CN2CCN(c3ccc(C(=O)NS(=O)(=O)c4ccc(N[C@H](CCNCCOCCOCCOCCNc5cccc6c5C(=O)N(C5CCC(=O)NC5=O)C6=O)CSc5ccccc5)c(S(=O)(=O)C(F)(F)F)c4)cc3)CC2)C1 (stereo partly shown) [1a] | 59.7 | – |
| CN(CCOCCOCCOCCCc1ccc2c(c1)CN(C1CCC(=O)NC1=O)C2=O)CC[C@H](CSc1ccccc1)Nc1ccc(S(=O)(=O)NC(=O)c2ccc(N3CCN(CC4=C(c5ccc(Cl)cc5)CCC(C)(C)C4)CC3)cc2)cc1S(=O)(=O)C(F)(F)F (stereo partly shown) [PZ671] | 1.3 | time to almost complete Bcl-xL degradation (Bcl-xL [1]; MOLT-4 cells, 100 nM): 4 h; time to significantly reduced Bcl-xL protein levels (Bcl-xL [1]; MOLT-4 cells, 100 nM): ≤ 2 h; Bcl-xL degradation after proteasome inhibitor pretreatment (Bcl-xL [1]; MOLT-4 cells, pretreatment with 1 μM MG-132 for 2 h): blocked; fold enhanced degradation potency against Bcl-xL compared to XZ739 (Bcl-xL [1]; vs XZ739, MOLT-4 cells): ~6 fold; platelet count recovery (platelets): rapid recovery observed from the second day onward; tumor growth (MOLT-4 xenograft): markedly suppressed the tumor growth; concentration at which Bcl-xL is degraded in human platelets (Bcl-xL [2]): above 1 μM; selectivity for MOLT-4 cells over platelets (human platelets): 25 fold; fold decrease in selectivity for MOLT-4 cells over platelets compared to XZ739 (human platelets; vs XZ739): ~5 fold; cell killing potency in SCLC cell lines compared to XZ739 (SCLC cell lines): more potent than XZ739; PARP and caspase-3 cleavage [3]: dose-dependently increased; fold improved cellular activity against MOLT-4 cells compared to XZ739 (MOLT-4 cells; vs XZ739, listed as 5b): 8 fold |
| CN(CCOCCOCCOCCOc1cccc2c1C(=O)N(C1CCC(=O)NC1=O)C2=O)CC[C@H](CSc1ccccc1)Nc1ccc(S(=O)(=O)NC(=O)c2ccc(N3CCN(CC4=C(c5ccc(Cl)cc5)CCC(C)(C)C4)CC3)cc2)cc1S(=O)(=O)C(F)(F)F (stereo partly shown) [2a] | 10.4 | – |
| CC1(C)CCC(c2ccc(Cl)cc2)=C(CN2CCN(c3ccc(C(=O)NS(=O)(=O)c4ccc(N[C@H](CCN(CCOCCOCCOCCNc5cccc6c5C(=O)N(C5CCC(=O)NC5=O)C6=O)C5CCC5)CSc5ccccc5)c(S(=O)(=O)C(F)(F)F)c4)cc3)CC2)C1 (stereo partly shown) [1e] | 330 | – |
| CN(CCOCCOCCN1CCC(CCc2cccc3c2C(=O)N(C2CCC(=O)NC2=O)C3=O)CC1)CC[C@H](CSc1ccccc1)Nc1ccc(S(=O)(=O)NC(=O)c2ccc(N3CCN(CC4=C(c5ccc(Cl)cc5)CCC(C)(C)C4)CC3)cc2)cc1S(=O)(=O)C(F)(F)F (stereo partly shown) [2f] | 45.5 | – |
| CN(CCOCCOCCOCC#Cc1cccc2c1CN(C1CCC(=O)NC1=O)C2=O)CC[C@H](CSc1ccccc1)Nc1ccc(S(=O)(=O)NC(=O)c2ccc(N3CCN(CC4=C(c5ccc(Cl)cc5)CCC(C)(C)C4)CC3)cc2)cc1S(=O)(=O)C(F)(F)F (stereo partly shown) [4a] | 4.1 | – |
| CC1(C)CCC(c2ccc(Cl)cc2)=C(CN2CCN(c3ccc(C(=O)NS(=O)(=O)c4ccc(N[C@H](CCN(CCOCCOCCOCCNc5cccc6c5C(=O)N(C5CCC(=O)NC5=O)C6=O)C5COC5)CSc5ccccc5)c(S(=O)(=O)C(F)(F)F)c4)cc3)CC2)C1 (stereo partly shown) [1f] | 397 | – |
| Cc1ncsc1-c1ccc([C@H](C)NC(=O)[C@@H]2C[C@@H](O)CN2C(=O)[C@@H](NC(=O)CCCCCC(=O)N2CCN(CC[C@H](CSc3ccccc3)Nc3ccc(S(=O)(=O)NC(=O)c4ccc(N5CCN(CC6=C(c7ccc(Cl)cc7)CCC(C)(C)C6)CC5)cc4)cc3S(=O)(=O)C(F)(F)F)CC2)C(C)(C)C)cc1 [DT2216] | – | IC50 (NCI-H146 cells): 278 nM |
| CC1(C)CCC(c2ccc(Cl)cc2)=C(CN2CCN(c3ccc(C(=O)NS(=O)(=O)c4ccc(N[C@H](CCN(CCOCCOCCOCCNc5cccc6c5C(=O)N(C5CCC(=O)NC5=O)C6=O)C5CCCCC5)CSc5ccccc5)c(S(=O)(=O)C(F)(F)F)c4)cc3)CC2)C1 (stereo partly shown) [1i] | > 1000 | – |
| CC1(C)CCC(c2ccc(Cl)cc2)=C(CN2CCN(c3ccc(C(=O)NS(=O)(=O)c4ccc(N[C@H](CCN(CCOCCOCCOCCNc5cccc6c5C(=O)N(C5CCC(=O)NC5=O)C6=O)C5CC5)CSc5ccccc5)c(S(=O)(=O)C(F)(F)F)c4)cc3)CC2)C1 (stereo partly shown) [1d] | 297 | – |
| CC1(C)CCC(c2ccc(Cl)cc2)=C(CN2CCN(c3ccc(C(=O)NS(=O)(=O)c4ccc(N[C@H](CCN(CCOCCOCCOCCNc5cccc6c5C(=O)N(C5CCC(=O)NC5=O)C6=O)CC5CCC5)CSc5ccccc5)c(S(=O)(=O)C(F)(F)F)c4)cc3)CC2)C1 (stereo partly shown) [1g] | 326 | – |
| CN(CCOCCOCCOCC#Cc1ccc2c(c1)C(=O)N(C1CCC(=O)NC1=O)C2=O)CC[C@H](CSc1ccccc1)Nc1ccc(S(=O)(=O)NC(=O)c2ccc(N3CCN(CC4=C(c5ccc(Cl)cc5)CCC(C)(C)C4)CC3)cc2)cc1S(=O)(=O)C(F)(F)F (stereo partly shown) [3a] | 14.3 | fold reduced potency against MOLT-4 cells compared to 2b (MOLT-4 cells; vs C4-substituted 2b): ~3 fold |
| CN(CCOCCOCCOCCCc1cccc2c1CN(C1CCC(=O)NC1=O)C2=O)CC[C@H](CSc1ccccc1)Nc1ccc(S(=O)(=O)NC(=O)c2ccc(N3CCN(CC4=C(c5ccc(Cl)cc5)CCC(C)(C)C4)CC3)cc2)cc1S(=O)(=O)C(F)(F)F (stereo partly shown) [4b] | 4.5 | – |
| CN(CCOCCOCCOCCCc1ccc2c(c1)C(=O)N(C1CCC(=O)NC1=O)C2=O)CC[C@H](CSc1ccccc1)Nc1ccc(S(=O)(=O)NC(=O)c2ccc(N3CCN(CC4=C(c5ccc(Cl)cc5)CCC(C)(C)C4)CC3)cc2)cc1S(=O)(=O)C(F)(F)F (stereo partly shown) [3b] | 4.3 | – |
